In article PMC5010991 (Molecular cancer therapeutics, 2016):

How the values were obtained:
T98G cells [1] = experiment: Cell number using WST-1; format: cell-based, human; settings: for reduction of cell number: T98G, 10 µM, WST-1
In short: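 T98G cells (ATCC, STR-authenticated, under 6 months in culture) grown in DMEM or RPMI with 10% FBS, 100 U/mL penicillin and 100 µg/mL streptomycin at 37°C, 5% CO2. Cells exposed to test compound at 10 µM, with nocodazole or paclitaxel (10 µM each) run in parallel. Cell number followed over 72 hrs by WST-1 per kit protocol. Mean ± SEM of at least 3 independent experiments.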

T98G cells [2] = experiment: Live cell imaging of EB3-GFP on assembling MTs; format: cell-based, human; settings: nocodazole 1 µM, by 15 min
In short: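 T98G cells transfected with EB3-GFP and RFP-CenpB to mark growing MT plus ends and centromeres. Treated with test compound (0.5 or 3 µM) or nocodazole (1 µM). Movies of 30 sec at 500 ms intervals were taken on a deconvolution microscope starting 10 min after drug addition. Images were deconvolved, and MT assembly rates were tracked in interphase cells.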

bovine brain tubulin = experiment: Cell-free MT assembly assay with purified tubulin; format: biochemical
[3] = test system: MDA-MB-231 breast cancer cells; experiment: Viability of positive-control breast cancer cells; format: cell-based; settings: MDA-MB-231, by 72 hrs

Molecule	reduction of cell number (T98G cells [1]; 12 hrs)	reduction of cell number (T98G cells [1]; 72 hrs)	assembling MTs in live cells (T98G cells [2])	level of free tubulin (bovine brain tubulin)	effect of caspase-3 inhibition on the antineoplastic action of ST-11 (T98G cells [1]; Z-DEVD-FMK 10 µM, 15 min preincubation, ST-11 10 µM)	viability [3]
COC(=O)Nc1nc2ccc(C(=O)c3cccs3)cc2[nH]1 [nocodazole]	10–15%	34%	abolished all assembling MTs	triggered an increase the free tubulin	–	–
Z-DEVD-FMK	–	–	–	–	blocked the antineoplastic action of ST-11	–
CC(=O)O[C@H]1C(=O)[C@@]2(C)[C@H]([C@H](OC(=O)c3ccccc3)[C@]3(O)C[C@H](OC(=O)[C@H](O)[C@@H](NC(=O)c4ccccc4)c4ccccc4)C(C)=C1C3(C)C)[C@]1(OC(C)=O)CO[C@@H]1C[C@@H]2O [paclitaxel]	10–15%	inactive	–	decrease in free tubulin levels	–	reduced the viability
